Holding throughout (experiment): UV-Vis titration, Soret spin-state shift
Type in all cases: binding

For test [1], the target named is T1, CYP199A4 (Rhodopseudomonas palustris, UniProt Q2IU02).
T1 sequence (Q2IU02 1-410): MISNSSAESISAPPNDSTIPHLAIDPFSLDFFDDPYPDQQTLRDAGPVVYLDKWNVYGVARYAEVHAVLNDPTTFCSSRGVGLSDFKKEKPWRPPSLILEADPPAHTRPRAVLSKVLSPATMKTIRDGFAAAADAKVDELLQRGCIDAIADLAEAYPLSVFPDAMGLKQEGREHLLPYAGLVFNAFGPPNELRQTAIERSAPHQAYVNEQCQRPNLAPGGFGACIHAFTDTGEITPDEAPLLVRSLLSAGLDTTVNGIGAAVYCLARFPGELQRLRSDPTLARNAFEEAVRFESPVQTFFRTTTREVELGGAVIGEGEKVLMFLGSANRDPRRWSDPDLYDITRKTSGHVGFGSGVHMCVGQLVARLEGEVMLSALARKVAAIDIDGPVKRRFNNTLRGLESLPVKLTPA

In test [2] the target is T2, CYP199A4 (Rhodopseudomonas palustris, UniProt Q2IU02, D252N).
T2 sequence (Q2IU02 1-410 D252N): T1 sequence (Q2IU02 1-410) with D252N
The method in brief: (§1)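 CYP199A4 mutants (D251N, T252A) from Rhodopseudomonas palustris HaA2 were titrated with para-substituted benzoic acid test compounds, with UV-Vis monitoring to obtain Kd. Spectra were recorded from 700 to 250 nm at 600 nm min⁻¹, and repeated at 60 nm min⁻¹ to verify small Soret shifts. P450 concentration came from pyridine hemochromogen extinction coefficients: D251N 123±1, T252A 120±4 mM⁻¹ cm⁻¹.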

Test [3] concerns the target T3, CYP199A4 (Rhodopseudomonas palustris, UniProt Q2IU02, T253A).
T3 sequence (Q2IU02 1-410 T253A): T1 sequence (Q2IU02 1-410) with T253A
The method in brief: as §1

Where a chain is given by its changes, count along the chain named.

As usually defined, the Kd is the constant that tells how readily two partners part at equilibrium. For `CSc1ccc(C(=O)O)cc1` [4‐methylthiobenzoic acid], the values for the dissociation constant (Kd) on CYP199A4 [1], at CYP199A4 [2] and at CYP199A4 [3] were 2300 ± 300 nM, 830 ± 80 nM and 1400 ± 100 nM, respectively.
For the compound `CCSc1ccc(C(=O)O)cc1` [4‐ethylthiobenzoic acid], the Kd came to 990 ± 50 nM at CYP199A4 [1] and 250 ± 50 nM at CYP199A4 [3].

These data come from paper PMC10100219 (Chemistry (Weinheim an Der Bergstrasse, Germany), 2022).
